Screening results from PubChem.
V1R ag counter – V1a receptor agonism, counter-screen for OXTR agonists. 320,000 tested, 0.25% active. P37288. activation, % at 3 µM. AID 2797. CHO-V1R cells, Fluo-8 calcium fluorescence, agonist mode; 0% DMSO, 100% 3 nM vasopressin;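 active = activation above the mean activation of all tested compounds plus 3 SD, per screening run, cut at about 20% in these data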;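 note: signal is peak over basal fluorescence ratio across a 100 second FLIPR read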
TAAR1 ag – agonists of human TAAR1; Q96RJ0; CHO RD-HGA16 TAAR1, Fluo-8 calcium fluorescence; vehicle wells 0%, saturating PEA agonist 100%; activation, % at 3 µM; 360,000 tested, 0.99% active; AID 624467;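 active = activation above the mean activation of all test compounds in the run plus 3 SD, cut at about 38% in these data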
Target sequence (Q96RJ0 whole entry, looked up): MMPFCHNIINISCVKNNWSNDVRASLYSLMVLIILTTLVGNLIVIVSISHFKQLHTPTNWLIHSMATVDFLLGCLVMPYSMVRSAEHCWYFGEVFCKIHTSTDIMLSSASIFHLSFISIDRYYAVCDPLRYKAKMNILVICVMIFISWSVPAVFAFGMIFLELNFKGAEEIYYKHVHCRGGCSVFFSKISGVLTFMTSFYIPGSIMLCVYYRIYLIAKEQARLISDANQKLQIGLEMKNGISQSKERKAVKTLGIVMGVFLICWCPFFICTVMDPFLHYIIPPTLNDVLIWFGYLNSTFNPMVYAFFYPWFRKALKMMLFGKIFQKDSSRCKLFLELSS
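Test system: RD-HGA16 (CHO) cells co-expressing Gα16 and hTAAR1 / Benchmarks: DMSO vehicle as 0%, PEA at EC100 as 100% / Repeats: no replicates (n 1) / Measure: % activation from peak over basal fluorescence ratio, DMSO-to-PEA scaled / Timing: 17-24 h plating, Fluo-8 75 min 37 °C, 30 min RT / Technique: kinetic Fluo-8 calcium fluorescence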
TAAR1 antagonist – human TAAR1 antagonism. Q96RJ0. CHO RD-HGA16 TAAR1, Fluo-8 calcium fluorescence, antagonist. inhibition, % at 3 µM. 360,000 tested, 1.5% active. AID 624466;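 active = inhibition above a per-plate cutoff, the mean inhibition of test compounds on that plate plus 3 SD, cut at about 49% in these data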;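 note: 0% = DMSO plus EC80 beta-PEA response and 100% = DMSO alone without agonist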
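Assay system: CHO-derived RD-HGA16 cells stably expressing human TAAR1 plus Gα16. Timing: 140 s kinetic read after compound, 140 s after agonist. Technique: kinetic Fluo-8 calcium fluorescence measurement. Measure: % inhibition of agonist calcium response.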
OXTR agonist – agonists of human oxytocin receptor | P30559 | CHO-OTR cells, Fluo-8 calcium fluorescence; normalized: DMSO 0%, oxytocin 100% | activation, % at 3 µM | 320,000 tested, 0.32% active;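 active = activation above the mean of all tested compounds plus 3 SD, cutoff set per screening run, cut at about 20% in these data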;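 note: peak over basal fluorescence ratio from a 100 s FLIPR kinetic read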
Target sequence (P30559 whole entry, looked up): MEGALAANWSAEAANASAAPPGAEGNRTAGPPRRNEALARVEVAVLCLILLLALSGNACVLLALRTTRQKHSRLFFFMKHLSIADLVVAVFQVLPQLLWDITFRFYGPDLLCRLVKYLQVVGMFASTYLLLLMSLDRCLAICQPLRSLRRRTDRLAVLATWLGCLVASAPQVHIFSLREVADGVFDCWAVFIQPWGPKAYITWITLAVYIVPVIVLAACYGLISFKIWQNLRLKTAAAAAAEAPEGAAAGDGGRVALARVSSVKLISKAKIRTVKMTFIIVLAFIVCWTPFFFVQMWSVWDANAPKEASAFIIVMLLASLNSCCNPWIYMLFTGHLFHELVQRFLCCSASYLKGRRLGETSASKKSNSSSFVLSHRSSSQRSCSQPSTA
OXTR potentiator – potentiators of human oxytocin receptor; P30559; CHO-OTR cells, Fluo-8 calcium fluorescence, potentiator mode; 0% = oxytocin EC15, 100% = EC100; activation, % at 3 µM; 320,000 tested, 0.061% active; AID 2445;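 active = activation above that plate's cutoff, the mean activation of tested compounds plus 3 SD, cut at about 6.6% in these data, passing the limit was not always enough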;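 note: 100% uses oxytocin at 75 nM as the full agonist control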
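Measured by – Fluo-8 calcium dye fluorescence · Test system – human OTR in CHO cells · Dosing – one concentration, 3.0 µM compound · Controls – EC15 oxytocin alone as 0%, 75 nM oxytocin as 100% · Evaluation – normalized max/min fluorescence ratio, % activation · Timing – 6 min pre-incubation, 100 s read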
The depositor's hits bear a star; · = no result shown. Rows were chosen to be rich in hits. Some 2.3% of all compounds tested hit in one or more screens of this group.

SMILES	V1R ag counter	TAAR1 ag	TAAR1 antagonist	OXTR agonist	OXTR potentiator
CCCC1/C(=N/O)CC(c2ccccc2)NC1c1ccccc1 (stereo not drawn)	3.0	17.9	57.4*	0.0	-28.7
CCN(CC)S(=O)(=O)c1ccc2nc(NC(=O)c3ccco3)sc2c1	0.9	7.3	10.2	1.5	-6.5
O=C(OCCOc1ccccc1)c1cc(S(=O)(=O)N2CCOCC2)c(Cl)cc1Cl	·	1.1	0.9	·	·
O=C(NCc1ccccc1)C(c1cccc2ccccc12)n1c(=O)c(-c2ccccc2)nc2ccccc21 (stereo not drawn)	·	0.0	2.6	·	·
Cc1ccc(-n2ncc3c(N4CCN(c5ccccc5)CC4)ncnc32)c(C)c1	4.2	12.2	62.4*	4.7	-6.6
O=C(NC1(Cc2ccccc2)CCN(Cc2ccc(-c3ccccc3)cc2)C1=O)c1ccccc1 (stereo not drawn)	2.1	20.1	62.1*	4.4	-6.3
Cc1ccc(-c2cccc(CN3CCN(C4CCN(C(C)C)CC4)C(CCO)C3)c2)o1 (stereo not drawn)	0.0	-1.3	10.7	-1.1	-7.1
CC1CC(C)CN(C(=O)c2cccc(S(=O)(=O)N(C)c3ccccc3)c2)C1 (stereo not drawn)	·	6.2	-5.0	·	·
Cc1ccc(S(=O)(=O)N2CCOCC2)cc1NC(=O)COC(=O)COc1ccc(C#N)cc1	·	3.3	-1.7	·	·
C=CCN1C=CC(=C/C=C(/C#N)C(=O)OCC)C=C1	21.0*	31.9	20.5	29.1*	-8.4
O=C(O)Cc1ccc(S(=O)(=O)Nc2ccccc2C(=O)O)cc1	-0.2	-0.8	-12.5	0.2	3.9
COc1ccc(S(=O)(=O)Nc2cc(Sc3ncn[nH]3)c(O)c3ccccc23)cc1	·	42.6*	18.6	·	·
NC(Cc1ccc(Cl)cc1)c1csc(NC(=O)NCC2CCCCC2)n1 (stereo not drawn)	·	46.1*	36.6	·	·
Oc1ccc(Br)c(CN2CCN(c3ncc(Cc4ccccc4)cn3)CC2)c1	·	3.4	2.2	·	·
Cc1cc(C(C)(C)C)c(O)c(C(C)(C)C)c1	2.3	1.8	-13.6	0.0	-5.4
Cc1ccc(N=c2ssnc2Cl)cc1	2.2	40.9*	16.4	1.6	-11.0
COc1ccccc1OCC(=O)NNC(=O)C1CCN(c2ncnc3sc(C)c(C)c23)CC1	4.6	8.7	43.8	1.9	-6.6
Cc1ccc(C)c(CN2CCC(CNC(=O)Nc3ccc(F)c(Cl)c3)CC2)c1	5.0	38.4*	5.8	15.0	-19.0
Nc1ccccc1C(=O)N/N=C1\C2CN3CCN(C2)CC1(c1ccccc1)C3	0.3	-2.9	12.8	0.5	14.2*
CN(C(=O)c1ccc(NC(=O)Cc2cccc(NC(=O)C3CCN(C(=O)c4ccccc4)CC3)c2)cc1)C1CCCC1	1.7	10.3	-8.1	0.8	-6.2
NC(Cc1ccccc1)c1csc(Nc2nncc3ccccc23)n1 (stereo not drawn)	·	34.3	4.2	·	·
COc1ccc(S(=O)(=O)N2CCCCC2)cc1NC(=O)CN(C)C1CCCCC1	-1.3	-1.2	-10.1	-1.9	6.9
Cc1nn(-c2ccccc2)c(N2CCCC2)c1/C=N/NC(=O)c1cc(-c2cccnc2)nc2ccccc12	-1.4	9.7	51.0*	-2.5	-5.3
Cc1cccc(C)c1NC(=O)C(c1ccnc2ccccc12)n1c(=O)c(-c2ccccc2)nc2ccccc21 (stereo not drawn)	·	2.7	-52.3	·	·
CN(CC(=O)Nc1cccc(F)c1)CC(=O)Nc1cccc(S(=O)(=O)N(C)c2ccccc2)c1	·	26.1	62.8*	·	·
SMILES	V1R ag counter	TAAR1 ag	TAAR1 antagonist	OXTR agonist	OXTR potentiator
CCN1C(N(C)CCc2c[nH]c3ccccc23)=N[C@@H](c2cccc(C(F)(F)F)c2)C(C(=O)OC)=C1C	6.8	·	·	22.7*	-10.1
CCc1sc(-c2c(C#N)c(N)nc3c2CCCCCC3)cc1[N+](=O)[O-]	0.1	52.5*	-0.8	16.5	2.6
CCN(CC)c1ccc(NC(=O)CSC(=O)c2ccccc2)cc1	-0.2	-2.8	-25.5	-0.2	2.1
CC(C)NC(=O)N(C)C[C@@H]1OCc2cnnn2CCCC(=O)N([C@H](C)CO)C[C@@H]1C	·	0.4	13.7	·	·
O=[N+]([O-])c1ccccc1CCc1ccccc1[N+](=O)[O-]	·	34.1	50.3*	·	·
COc1ccccc1/C=N/NC(=O)c1cccc(NC(=O)c2ccccc2Cl)c1	0.7	10.2	48.9*	-0.9	-4.0
CCCCCCCCn1c2c(c(=N)c3ccccc31)CCC2	·	7.6	13.4	·	·
O=C(OCc1nc2scc(-c3ccccc3)c2c(=O)[nH]1)c1ccco1	0.4	4.8	24.0	-0.4	-5.8
Nc1[nH]c(C(=O)c2ccc(Br)cc2)c(-c2ccc3ccccc3c2)c1C(=O)NCCc1c[nH]c2ccccc12	·	0.7	0.4	·	·
CC[n+]1c(/C=C/C=C/N(C(C)=O)c2ccccc2)sc2ccccc21	-0.6	-4.6	102.4*	0.3	2.6
CCCCCCCCCCCCCCCC[n+]1cccc(C(=O)N(CC)CC)c1	23.5*	7.8	41.8	37.4*	-18.6
CCCn1c(=O)c(C(=O)Nc2ncccc2C)c(O)c2ccccc21	27.8*	40.3*	0.4	29.9*	-9.5
CC(=O)N1CCN(S(=O)(=O)c2cccc(C(=O)NNC(=O)COc3ccc(F)cc3)c2)CC1	0.8	-1.3	9.2	-0.4	0.1
Cc1ccc(-c2c(C(=O)N/N=C/c3ccc4c(c3)OCO4)nnn2-c2nonc2N)cc1	4.2	25.8	27.8	14.9	-9.1
Cc1c(C(=O)N2CCOCC2)c(S(=O)(=O)Nc2ccc(OC(F)(F)F)cc2)c(C)n1C	-0.1	0.1	-28.5	0.2	0.7
COc1ccccc1/C=C1/C(=O)N(c2ccccc2)N=C1C	18.7	37.5*	15.7	2.9	-10.1
COc1cc(OC)c(OC)cc1CN1CCN(C(=O)CC(C)C)CC1	0.1	3.4	-3.0	0.1	-0.9
O=C(N[C@H](Cc1ccccc1)C(=O)NCc1ccc(OC(F)(F)F)cc1)[C@H]1O[C@@H](n2ccc(=O)[nH]c2=O)[C@H](O)[C@@H]1O	·	0.5	-16.0	·	·
CCOC(=O)CSc1nnc(CNc2ccc(Cl)cc2)n1-c1ccccc1	8.7	15.7	51.8*	14.6	-11.3
CC1=NN(c2ccccc2)C(=O)/C1=C\N1CC(C)OC(C)C1 (stereo not drawn)	0.1	98.4*	70.0*	0.6	2.0
Cc1cc(N2CCN(C(=O)OC(C)(C)C)C[C@H]2C)ccc1N1CCN(Cc2ccccc2)[C@@H](C)C1	·	1.6	-21.1	·	·
CC(C)NC(=O)N(C)C[C@H]1Oc2c(NC(=O)Nc3ccc4c(c3)OCO4)cccc2C(=O)N([C@H](C)CO)C[C@@H]1C	3.6	3.5	1.4	0.2	2.3
Cc1ccsc1CN(C)CC(=O)Nc1ccc([N+](=O)[O-])cc1Cl	0.4	1.9	51.5*	-0.1	-10.5
C[C@H]1[C@@H](c2ccccc2)Oc2ccc(Cl)cc2S(=O)(=O)N1Cc1ccc(Cl)cc1	·	0.3	-32.7	·	·
